This is an account of results in ChEMBL document CHEMBL4000215, “A structure-guided optimization of pyrido[2,3-d]pyrimidin-7-ones as selective inhibitors of EGFRL858R/T790M mutant with improved pharmacokinetic properties” (Eur J Med Chem, 2017).

Data set [1] concerns the target T1, Epidermal growth factor receptor (Homo sapiens, UniProt P00533). The experiment in a line: Inhibition of N-terminal 6His/TEV protease cleavage site-tagged wild type human EGFR using poly (Glu,Tyr) 4:1 as substrate after 1 hr by ELISA.
Data set [2] addresses Epidermal growth factor receptor (Homo sapiens, UniProt P00533, L858R/T790M). The experiment in a line: Inhibition of N-terminal 6His/TEV protease cleavage site-tagged human EGFR L858R/T790M double mutant (696 to 1022 residues) using poly (Glu,Tyr) 4:1 as substrate after 1 hr by ELISA.
The subject of data set [3] is NCI-H1975. The experiment in a line: Antiproliferative activity against human NCI-H1975 cells harboring EGFR L858R/T790M double mutant after 72 hrs by SRB assay. In kind it is functional, cell-based. The conditions noted are these: NCI-H1975, 72 h. The essentials:
(§1)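 Cells were cultured in RPMI 1640 with 10% FBS and 1% penicillin-streptomycin at 37 °C in 5% CO2, and their EGFR gene was sequenced before use. They were exposed to a range of compound concentrations for 72 h, and growth was read by sulforhodamine B staining. IC50 came from non-linear regression with a sigmoidal dose-response model.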

The subject of data set [4] is A-431. The experiment in a line: Antiproliferative activity against human A431 cells harboring wild type EGFR after 72 hrs by SRB assay. In kind it is cell-based. The conditions noted are these: A-431, 72 h. The essentials: as §1
For data set [5], the target named is T1, Epidermal growth factor receptor. The experiment in a line: Inhibition of EGF-stimulated wild type EGFR phosphorylation in human A431 cells at 3 to 300 nM preincubated for 4 hrs followed by EGF stimulation measured after 10 mins by Western blot analysis. The conditions noted are these: a431, 10 min, 0.3 µM.
Data set [6] shares this target. The experiment in a line: Inhibition of EGF-stimulated wild type EGFR in human A431 cells assessed as decrease in ERK phosphorylation at 3 to 300 nM preincubated for 4 hrs followed by EGF stimulation measured after 10 mins by Western blot analysis. As to conditions: a431, 10 min, 0.3 µM; call rule not given here.

SMILES strings stand for the structures.

T1 sequence (P00533 whole entry, the tested form may be a part): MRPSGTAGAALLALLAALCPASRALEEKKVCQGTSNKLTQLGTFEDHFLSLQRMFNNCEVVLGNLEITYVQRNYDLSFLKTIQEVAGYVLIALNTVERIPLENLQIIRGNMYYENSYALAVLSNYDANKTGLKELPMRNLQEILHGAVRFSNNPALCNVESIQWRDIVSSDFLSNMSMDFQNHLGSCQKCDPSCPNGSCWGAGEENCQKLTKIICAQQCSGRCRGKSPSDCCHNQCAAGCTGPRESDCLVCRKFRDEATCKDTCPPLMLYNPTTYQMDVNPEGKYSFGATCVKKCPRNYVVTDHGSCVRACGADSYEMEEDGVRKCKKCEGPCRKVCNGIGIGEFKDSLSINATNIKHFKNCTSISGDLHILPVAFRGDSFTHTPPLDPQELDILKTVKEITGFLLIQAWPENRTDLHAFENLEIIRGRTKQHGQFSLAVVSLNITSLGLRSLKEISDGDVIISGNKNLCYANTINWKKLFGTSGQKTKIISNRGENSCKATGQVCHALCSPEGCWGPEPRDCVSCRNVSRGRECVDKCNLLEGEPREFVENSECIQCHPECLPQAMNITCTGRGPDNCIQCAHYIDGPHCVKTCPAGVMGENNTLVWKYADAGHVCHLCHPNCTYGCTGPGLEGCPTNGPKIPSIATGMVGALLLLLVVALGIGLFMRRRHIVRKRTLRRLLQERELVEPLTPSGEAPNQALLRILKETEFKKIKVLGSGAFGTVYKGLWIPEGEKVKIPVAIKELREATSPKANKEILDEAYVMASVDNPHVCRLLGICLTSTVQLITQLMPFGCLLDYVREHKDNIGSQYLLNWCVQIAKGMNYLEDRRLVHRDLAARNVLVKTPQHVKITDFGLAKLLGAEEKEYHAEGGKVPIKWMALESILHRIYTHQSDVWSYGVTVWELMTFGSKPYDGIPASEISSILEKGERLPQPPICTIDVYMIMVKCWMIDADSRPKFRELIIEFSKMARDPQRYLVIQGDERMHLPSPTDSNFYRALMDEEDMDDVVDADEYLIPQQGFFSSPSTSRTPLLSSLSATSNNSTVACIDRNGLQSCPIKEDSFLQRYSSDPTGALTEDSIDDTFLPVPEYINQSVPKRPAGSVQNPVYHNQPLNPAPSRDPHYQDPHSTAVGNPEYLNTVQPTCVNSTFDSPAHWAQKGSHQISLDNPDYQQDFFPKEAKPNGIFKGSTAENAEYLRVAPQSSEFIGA
Epidermal growth factor receptor (Homo sapiens, UniProt P00533, L858R/T790M), sequence (P00533 25-1210 T790M/L858R limits assumed): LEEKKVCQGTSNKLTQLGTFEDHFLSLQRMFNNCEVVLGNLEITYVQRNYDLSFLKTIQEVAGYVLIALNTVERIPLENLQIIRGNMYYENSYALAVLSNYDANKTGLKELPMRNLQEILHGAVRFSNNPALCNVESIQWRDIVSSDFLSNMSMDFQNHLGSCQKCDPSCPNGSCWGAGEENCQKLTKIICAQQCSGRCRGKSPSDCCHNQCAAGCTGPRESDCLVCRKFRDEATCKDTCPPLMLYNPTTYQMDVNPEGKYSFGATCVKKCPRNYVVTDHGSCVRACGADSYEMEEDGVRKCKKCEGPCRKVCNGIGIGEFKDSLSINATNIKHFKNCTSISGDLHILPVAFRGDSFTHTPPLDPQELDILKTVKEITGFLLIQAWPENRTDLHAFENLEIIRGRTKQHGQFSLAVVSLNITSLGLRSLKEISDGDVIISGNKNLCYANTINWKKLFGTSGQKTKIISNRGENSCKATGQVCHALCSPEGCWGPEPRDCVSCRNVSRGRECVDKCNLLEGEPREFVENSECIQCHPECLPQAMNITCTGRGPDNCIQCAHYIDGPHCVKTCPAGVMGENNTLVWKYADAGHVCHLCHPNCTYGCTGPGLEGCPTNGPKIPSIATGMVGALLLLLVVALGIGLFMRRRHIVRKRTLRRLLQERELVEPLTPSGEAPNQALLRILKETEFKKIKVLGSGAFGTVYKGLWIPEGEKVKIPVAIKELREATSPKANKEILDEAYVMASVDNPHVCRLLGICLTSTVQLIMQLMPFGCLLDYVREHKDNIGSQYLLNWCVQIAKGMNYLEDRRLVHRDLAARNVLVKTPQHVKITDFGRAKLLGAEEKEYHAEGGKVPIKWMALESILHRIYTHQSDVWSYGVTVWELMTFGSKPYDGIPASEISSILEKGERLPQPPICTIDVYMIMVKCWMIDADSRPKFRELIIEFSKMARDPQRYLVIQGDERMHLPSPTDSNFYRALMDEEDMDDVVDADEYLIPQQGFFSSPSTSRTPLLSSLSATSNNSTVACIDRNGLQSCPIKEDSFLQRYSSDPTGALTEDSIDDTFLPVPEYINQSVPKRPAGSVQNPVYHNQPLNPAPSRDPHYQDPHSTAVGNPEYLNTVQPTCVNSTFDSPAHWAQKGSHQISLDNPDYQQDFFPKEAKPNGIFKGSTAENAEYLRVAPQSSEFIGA

With `C=CC(=O)Nc1cc(-n2c(=O)cc(C)c3cnc(Nc4ccc(N5CCN(C)CC5)cc4OC)nc32)cc(C(F)(F)F)c1`, the IC50 in data set [1] amounted to 182 nM; in data set [2], 2 nM; in data set [3], 40 nM; in data set [4], 1390 nM. Further, the “inhibition (INH)” value in data set [5] and in data set [6] was “Not Active” in each case.
